Tested on: MES-SA
Experiment: Cytotoxicity against human MES-SA cells assessed as cell growth inhibition incubated for 72 hrs in presence of P-gp inhibitor Tariquidar by PrestoBlue reagent based cell viability assay
Type: functional
Conditions: read-out: IC50
How it was run: (§1)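 MES-SA and doxorubicin-selected MES-SA/Dx5 cells in DMEM with 10% FBS, 5 mmol/L glutamine, penicillin/streptomycin; 5000 cells/well attached 24 h, serial compound dilutions for 72 h, with or without 1 μM tariquidar. 5% PrestoBlue added after supernatant removal, 1 h at 37 °C, read ex 555/em 585 nm. Mean IC50 with SD, 2–53 independent assays.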

SMILES	IC50
Oc1c(CN2CCc3ccccc3C2)ccc2cccnc12	2.59 µM

Same assay, conditions: read-out: pIC50 (converted)

SMILES	IC50
CCN1CCN(C(c2cc(Cl)c3cccnc3c2O)N2CCCC2)CC1 (stereo unspecified)	3.31 µM

Tested on: MES-SA
Experiment: Cytotoxicity against human MES-SA cells assessed as cell growth inhibition incubated for 72 hrs by PrestoBlue reagent based cell viability assay
Type: functional
Conditions: read-out: IC50
How it was run: as §1

SMILES	IC50
Oc1ccccc1CN1CCNCC1	> 100 µM

Same assay, conditions: read-out: pIC50 (converted)

SMILES	IC50
CCN1CCN(C(c2cc(Cl)c3cccnc3c2O)N2CCCC2)CC1 (stereo unspecified)	3.31 µM

Tested on: not listed separately
Experiment: Selectivity ratio of IC50 for cytotoxicity against human MES-SA cells assessed as cell growth inhibition to IC50 for cytotoxicity against multidrug resistance human MES-SA/Dx5 cells assessed as cell growth inhibition
Type: functional
Conditions: not given

SMILES	Ratio IC50
CN1CCN(C(c2ccccn2)c2cc(Cl)c3cccnc3c2O)CC1 (stereo unspecified)	1.2
CN1CCN(C(c2cccnc2)c2ccc3cccnc3c2O)CC1 (stereo unspecified)	1.5
CCN1CCN(C(c2cccnc2)c2cc(Cl)c3cccnc3c2O)CC1 (stereo unspecified)	0.9
Oc1ccc(CN2CCN(c3ccccc3)CC2)c2cccnc12	0.9
Oc1c(C(c2ccccn2)N2CCOCC2)ccc2cccnc12 (stereo unspecified)	1.6
CC(C)OCc1cc(CN2CCN(c3ccccc3)CC2)c(O)c2ncccc12	4.3
Oc1c(CN2CCN(c3ccccc3)CC2)cc(Cl)c2cccnc12	6
CCN1CCN(Cc2ccc(O)c3ncccc23)CC1	0.8
Oc1ccc(CN2CCCCCC2)c2cccnc12	1.2
Oc1c(C(c2cccs2)N2CCOCC2)cc(Cl)c2cccnc12 (stereo unspecified)	0.6
Oc1c(C(c2ccccn2)N2CCOCC2)cc(Cl)c2cccnc12 (stereo unspecified)	1.6
Cc1ccc(C(c2cc(Cl)c3cccnc3c2O)N2CCCC2)cc1 (stereo unspecified)	2.3
Oc1c(C(c2cccs2)N2CCCCC2)ccc2cccnc12 (stereo unspecified)	0.8
Oc1c(C(c2cccnc2)N2CCOCC2)cc(Cl)c2cccnc12 (stereo unspecified)	1.6
CCOCc1cc(CN2CCOCC2)c(O)c2ncccc12	1.9
CN1CCN(C(c2cccs2)c2ccc3cccnc3c2O)CC1 (stereo unspecified)	0.8
Oc1c(C(c2ccncc2)N2CCCC2)ccc2cccnc12 (stereo unspecified)	1.6

SMILES	Ratio IC50
COCc1cc(CN2CCOCC2)c(O)c2ncccc12	1.7
COCc1cc(CN2CCN(c3ccccc3)CC2)c(O)c2ncccc12	2.2
CCN1CCN(C(c2cccnc2)c2ccc3cccnc3c2O)CC1 (stereo unspecified)	2.1
Oc1c(C(c2cccnc2)N2CCCC2)ccc2cccnc12 (stereo unspecified)	1.8
CCN1CCN(C(c2cccs2)c2ccc3cccnc3c2O)CC1 (stereo unspecified)	0.6
Oc1c(C(c2ccccc2)N2CCOCC2)ccc2cccnc12 (stereo unspecified)	1.8
CN1CCN(Cc2cnc3ccccc3c2O)CC1	1.99
Oc1c(C(c2ccncc2)N2CCCCC2)ccc2cccnc12 (stereo unspecified)	1.9
Oc1ccc(CN2CCOCC2)c2cccnc12	0.7
CCN1CCN(C(c2cc(Cl)c3cccnc3c2O)N2CCCC2)CC1 (stereo unspecified)	2.8
Oc1c(CN2CCCC2)cc(Br)c2cccnc12	9.8
Oc1c(CN2CCOCC2)cc(Br)c2cccnc12	2.5
CCN1CCN(C(c2ccccn2)c2cc(Cl)c3cccnc3c2O)CC1 (stereo unspecified)	1.2
Oc1c(C(c2ccccc2)N2CCCCC2)cc(Cl)c2cccnc12 (stereo unspecified)	1.1
Oc1ccc(CN2CCCC2)c2cccnc12	1.5
Oc1c(CN2CCCCC2)cc(Br)c2cccnc12	10.8

Tested on: MES-SA/Dx5
Experiment: Cytotoxicity against multidrug resistance human MES-SA/Dx5 cells assessed as cell growth inhibition incubated for 72 hrs by PrestoBlue reagent based cell viability assay
Type: functional
Conditions: MES-SA/Dx5, 72 h, read-out: IC50
How it was run: as §1

SMILES	IC50
Oc1ccccc1CN1CCNCC1	> 100 µM

Same assay, conditions: MES-SA/Dx5, 72 h, read-out: pIC50 (converted)

SMILES	IC50
CCN1CCN(C(c2cc(Cl)c3cccnc3c2O)N2CCCC2)CC1 (stereo unspecified)	1.17 µM

Tested on: MES-SA/Dx5
Experiment: Cytotoxicity against multidrug resistance human MES-SA/Dx5 cells assessed as cell growth inhibition incubated for 72 hrs in presence of P-gp inhibitor Tariquidar by PrestoBlue reagent based cell viability assay
Type: functional
Conditions: MES-SA/Dx5, 72 h
How it was run: as §1

SMILES	IC50
CCN1CCN(C(c2cc(Cl)c3cccnc3c2O)N2CCCC2)CC1 (stereo unspecified)	2.45 µM
Oc1c(CN2CCCC2)cc(Br)c2cccnc12	2.69 µM

Tested on: not listed separately
Experiment: Selectivity ratio of IC50 for cytotoxicity against human MES-SA cells assessed as cell growth inhibition in presence of P-gp inhibitor Tariquidar to IC50 for cytotoxicity against multidrug resistance human MES-SA/Dx5 cells assessed as cell growth inhibition in presence of P-gp inhibitor Tariquidar
Type: functional
Conditions: not given

SMILES	Ratio IC50
COCc1cc(CN2CCCC2)c(O)c2ncccc12	3
Oc1c(C(c2ccccn2)N2CCCCC2)cc(Cl)c2cccnc12 (stereo unspecified)	2.5
CC(C)OCc1cc(CN2CCN(c3ccccc3)CC2)c(O)c2ncccc12	1.5
Oc1c(C(c2ccncc2)N2CCOCC2)ccc2cccnc12 (stereo unspecified)	1.4
CCOCc1cc(CN2CCCC2)c(O)c2ncccc12	1.7
CCOCc1cc(CN2CCN(C)CC2)c(O)c2ncccc12	1.3
CN1CCN(C(c2ccncc2)c2ccc3cccnc3c2O)CC1 (stereo unspecified)	1.6
CCCOCc1cc(CN2CCN(C)CC2)c(O)c2ncccc12	1.7
CCCOCc1cc(CN2CCN(c3ccccc3)CC2)c(O)c2ncccc12	1.7
CCOCc1cc(CN2CCN(c3ccccc3)CC2)c(O)c2ncccc12	1.5
COCc1cc(CN2CCOCC2)c(O)c2ncccc12	1.1
CCN1CCN(C(c2cccnc2)c2ccc3cccnc3c2O)CC1 (stereo unspecified)	1
COCc1cc(CN2CCCCC2)c(O)c2ncccc12	1.3
CC(C)OCc1cc(CN2CCCCC2)c(O)c2ncccc12	1.3
CCCOCc1cc(CN2CCCCC2)c(O)c2ncccc12	1.5
CCN1CCN(C(c2cc(Cl)c3cccnc3c2O)N2CCCC2)CC1 (stereo unspecified)	1.3
Oc1c(CN2CCCCCC2)cc(Cl)c2cccnc12	1.3
Oc1c(CN2CCc3ccccc3C2)ccc2cccnc12	1.5
Oc1c(CN2CCCC2)cc(Br)c2cccnc12	1.5
COCc1cc(CN2CCC(C)CC2)c(O)c2ncccc12	1.4
Oc1c(CN2CCOCC2)cc(Br)c2cccnc12	1.5
CCOCc1cc(CN2CCC(C)CC2)c(O)c2ncccc12	1.5
Oc1cccc2cccnc12 [OXYQUINOLINE]	2.3

Tested on: A-431
Experiment: Cytotoxicity against human A-431 cells assessed as cell growth inhibition after 72 hrs by PrestoBlue reagent based cell viability assay
Type: functional
Conditions: A-431, 72 h
How it was run: (§2)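 A431 and retrovirally P-gp (ABCB1)-transduced A431 cells kept in supplemented DMEM; 5000 cells/well attached 24 h, then serial compound dilutions for 72 h. Medium removed, 5% PrestoBlue (resazurin) added, 1 h at 37 °C, fluorescence ex 555/em 585 nm.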

SMILES	IC50
CCN1CCN(C(c2cc(Cl)c3cccnc3c2O)N2CCCC2)CC1 (stereo unspecified)	8.71 µM

Tested on: A-431
Experiment: Cytotoxicity against human A-431 cells expressing ABCB1 assessed as cell growth inhibition incubated for 72 hrs by PrestoBlue reagent based cell viability assay
Type: functional
Conditions: A-431, 72 h
How it was run: as §2

SMILES	IC50
CCN1CCN(C(c2cc(Cl)c3cccnc3c2O)N2CCCC2)CC1 (stereo unspecified)	5.13 µM

Tested on: not listed separately
Experiment: Selectivity ratio of IC50 for cytotoxicity against human A-431 cells assessed as cell growth inhibition to IC50 for cytotoxicity against human A-431 cells expressing ABCB1 assessed as cell growth inhibition
Type: functional
Conditions: not given

SMILES	Ratio IC50
CN1CCN(C(c2ccccn2)c2cc(Cl)c3cccnc3c2O)CC1 (stereo unspecified)	2.8
COCc1cc(CN2CCCC2)c(O)c2ncccc12	13.1
CN1CCN(Cc2cc(Cl)c3cccnc3c2O)CC1	2.3
COCc1cc(CN2CCN(C)CC2)c(O)c2ncccc12	2.9
Oc1c(CN2CCN(c3ccc(F)cc3)CC2)cc(Cl)c2cccnc12	1.3
Oc1c(C(c2ccccn2)N2CCCCC2)cc(Cl)c2cccnc12 (stereo unspecified)	2.1
CC(C)OCc1cc(CN2CCN(c3ccccc3)CC2)c(O)c2ncccc12	3.9
Oc1c(CN2CCN(c3ccccn3)CC2)cc(Cl)c2cccnc12	1.2
Oc1c(CN2CCN(c3ccccc3)CC2)cc(Cl)c2cccnc12	1.3
CCCCOCc1cc(CN2CCN(C)CC2)c(O)c2ncccc12	2.4
CCN(CC)Cc1ccc2cccnc2c1O	2.7
Oc1c(CN2CCCC2)ccc2cccnc12	5.2
Oc1c(CN2CCCCC2)cc(Cl)c2cccnc12	3.9
CC(C)OCc1cc(CN2CCOCC2)c(O)c2ncccc12	2.5
CCOCc1cc(CN2CCCC2)c(O)c2ncccc12	6
Cc1ccccc1N1CCN(Cc2ccc(O)c3ncccc23)CC1	0.7
CCOCc1cc(CN2CCN(C)CC2)c(O)c2ncccc12	2.9
Oc1c(C(c2ccccn2)N2CCCC2)ccc2cccnc12 (stereo unspecified)	4.4
CCCOCc1cc(CN2CCN(C)CC2)c(O)c2ncccc12	3
CN1CCN(Cc2ccc3cccnc3c2O)CC1	2.3
CCOCc1cc(CN2CCOCC2)c(O)c2ncccc12	4.1
Oc1c(CN2CCCC2)cc(Cl)c2cccnc12	3.8
CCCOCc1cc(CN2CCN(c3ccccc3)CC2)c(O)c2ncccc12	2.4

SMILES	Ratio IC50
CCOCc1cc(CN2CCN(c3ccccc3)CC2)c(O)c2ncccc12	3.1
COCc1cc(CN2CCOCC2)c(O)c2ncccc12	2.8
CC1CCN(Cc2cc(COC(C)C)c3cccnc3c2O)CC1	4.1
COCc1cc(CN2CCN(c3ccccc3)CC2)c(O)c2ncccc12	3.9
COCc1cc(CN2CCCCC2)c(O)c2ncccc12	6.3
Oc1c(C(c2ccncc2)N2CCCCC2)ccc2cccnc12 (stereo unspecified)	7.8
CC(C)OCc1cc(CN2CCCCC2)c(O)c2ncccc12	3.9
CC1CCN(Cc2cc(Cl)c3cccnc3c2O)CC1	6.1
CCCOCc1cc(CN2CCCCC2)c(O)c2ncccc12	4.6
CCN1CCN(C(c2cc(Cl)c3cccnc3c2O)N2CCCC2)CC1 (stereo unspecified)	1.7
Oc1c(CN2CCCCCC2)cc(Cl)c2cccnc12	2.1
Oc1c(CN2CCc3ccccc3C2)ccc2cccnc12	2
Oc1c(CN2CCCC2)cc(Br)c2cccnc12	2.9
COCc1cc(CN2CCC(C)CC2)c(O)c2ncccc12	6.1
Oc1c(CN2CCOCC2)cc(Br)c2cccnc12	3.1
CCOC(=O)C1CCN(Cc2cc(Cl)c3cccnc3c2O)CC1	4.1
CCN(CC)Cc1cc(Cl)c2cccnc2c1O	6.2
CCOCc1cc(CN2CCCCC2)c(O)c2ncccc12	6
CCOCc1cc(CN2CCC(C)CC2)c(O)c2ncccc12	5
Oc1c(C(c2ccccn2)N2CCCC2)cc(Cl)c2cccnc12 (stereo unspecified)	3.7
Oc1c(CN2CCCCC2)cc(Br)c2cccnc12	3.2
Oc1c(CN2CCCCC2)ccc2cccnc12	4.1

Source: ChEMBL document CHEMBL5154931, “Structure-Activity Relationships of 8-Hydroxyquinoline-Derived Mannich Bases with Tertiary Amines Targeting Multidrug-Resistant Cancer” (J Med Chem, 2022)
